In ChEMBL document CHEMBL1131333, “2-Iminohomopiperidinium salts as selective inhibitors of inducible nitric oxide synthase (iNOS)” (J Med Chem, 1998):

Tests used:
Nitric oxide synthase 3 = molecular target: T1, Nitric oxide synthase 3 (Homo sapiens, UniProt P29474); test: Inhibitory activity evaluated from soluble cell extract of human endothelia constitutive enzyme (Endothelial nitric oxide synthase) and partially purified by DEAE-sepharose chromatography
T1 sequence (P29474 whole entry): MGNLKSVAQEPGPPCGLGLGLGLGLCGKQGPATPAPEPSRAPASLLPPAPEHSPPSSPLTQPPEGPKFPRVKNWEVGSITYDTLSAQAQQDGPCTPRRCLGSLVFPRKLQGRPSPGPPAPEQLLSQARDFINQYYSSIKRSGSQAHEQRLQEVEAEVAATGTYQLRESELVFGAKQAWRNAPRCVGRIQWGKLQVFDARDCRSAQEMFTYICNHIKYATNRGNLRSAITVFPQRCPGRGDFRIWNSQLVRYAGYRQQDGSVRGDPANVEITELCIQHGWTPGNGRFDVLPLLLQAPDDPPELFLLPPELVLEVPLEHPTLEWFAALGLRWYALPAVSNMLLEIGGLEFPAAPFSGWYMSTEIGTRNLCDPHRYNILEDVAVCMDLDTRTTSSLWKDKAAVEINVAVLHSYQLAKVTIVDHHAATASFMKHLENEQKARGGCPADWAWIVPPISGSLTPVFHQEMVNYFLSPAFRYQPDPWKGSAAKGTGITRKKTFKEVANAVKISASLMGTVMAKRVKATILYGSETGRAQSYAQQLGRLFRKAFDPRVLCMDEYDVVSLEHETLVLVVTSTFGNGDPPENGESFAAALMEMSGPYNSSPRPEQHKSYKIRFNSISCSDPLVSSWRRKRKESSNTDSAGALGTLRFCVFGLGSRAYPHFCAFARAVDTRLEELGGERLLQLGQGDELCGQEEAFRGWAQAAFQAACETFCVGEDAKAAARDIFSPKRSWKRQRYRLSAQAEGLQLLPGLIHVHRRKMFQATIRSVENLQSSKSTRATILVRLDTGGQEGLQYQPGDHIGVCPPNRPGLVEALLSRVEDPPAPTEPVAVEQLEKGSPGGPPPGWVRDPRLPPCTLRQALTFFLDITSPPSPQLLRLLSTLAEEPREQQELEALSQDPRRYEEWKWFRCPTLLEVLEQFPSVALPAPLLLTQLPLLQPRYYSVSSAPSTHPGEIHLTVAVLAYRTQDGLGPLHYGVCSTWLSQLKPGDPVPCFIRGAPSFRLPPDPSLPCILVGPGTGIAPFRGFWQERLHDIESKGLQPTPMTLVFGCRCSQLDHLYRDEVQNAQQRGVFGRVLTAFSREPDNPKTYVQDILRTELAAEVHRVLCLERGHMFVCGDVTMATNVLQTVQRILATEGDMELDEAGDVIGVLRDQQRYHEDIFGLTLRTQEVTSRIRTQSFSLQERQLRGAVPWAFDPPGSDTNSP
In short: (§1)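 Recombinant human iNOS, eNOS or nNOS expressed in Sf9 cells (baculovirus). L-[3H]arginine to [3H]citrulline conversion in Tris pH 7.6 with BSA, DTT, CaCl2, FAD, tetrahydrobiopterin, NADPH and 30 μM final L-arginine. Calmodulin at 40 nM final for eNOS and nNOS only. 15 min at 37 °C, stopped with EGTA/HEPES pH 5.5, Dowex separation, scintillation counting. At least duplicate.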

[1] = molecular target: Nitric oxide synthase, inducible (Rattus norvegicus) (UniProt Q06518); test: The ability of compounds to inhibit Inducible nitric oxide synthase in LPS-treated male Lewis rats at 10 mg/kg dose; assay type: organism-based; parameters: dose 10 mg/kg
In short: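 Rats dosed 10 mg/kg orally by gavage 1 h before LPS (10 mg/kg ip). Blood taken 5 h after LPS; plasma filtered through a 10 000 MW cutoff filter, and nitrite/nitrate measured fluorometrically. Percent inhibition calculated relative to rats given LPS alone.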

[2] = molecular target: T2, Nitric oxide synthase, inducible (Mus musculus, UniProt P29477); test: The ability of compound to inhibit mouse Inducible nitric oxide synthase in LPS stimulated mouse RAW cells was determined; assay type: cell-based
T2 sequence (P29477 whole entry): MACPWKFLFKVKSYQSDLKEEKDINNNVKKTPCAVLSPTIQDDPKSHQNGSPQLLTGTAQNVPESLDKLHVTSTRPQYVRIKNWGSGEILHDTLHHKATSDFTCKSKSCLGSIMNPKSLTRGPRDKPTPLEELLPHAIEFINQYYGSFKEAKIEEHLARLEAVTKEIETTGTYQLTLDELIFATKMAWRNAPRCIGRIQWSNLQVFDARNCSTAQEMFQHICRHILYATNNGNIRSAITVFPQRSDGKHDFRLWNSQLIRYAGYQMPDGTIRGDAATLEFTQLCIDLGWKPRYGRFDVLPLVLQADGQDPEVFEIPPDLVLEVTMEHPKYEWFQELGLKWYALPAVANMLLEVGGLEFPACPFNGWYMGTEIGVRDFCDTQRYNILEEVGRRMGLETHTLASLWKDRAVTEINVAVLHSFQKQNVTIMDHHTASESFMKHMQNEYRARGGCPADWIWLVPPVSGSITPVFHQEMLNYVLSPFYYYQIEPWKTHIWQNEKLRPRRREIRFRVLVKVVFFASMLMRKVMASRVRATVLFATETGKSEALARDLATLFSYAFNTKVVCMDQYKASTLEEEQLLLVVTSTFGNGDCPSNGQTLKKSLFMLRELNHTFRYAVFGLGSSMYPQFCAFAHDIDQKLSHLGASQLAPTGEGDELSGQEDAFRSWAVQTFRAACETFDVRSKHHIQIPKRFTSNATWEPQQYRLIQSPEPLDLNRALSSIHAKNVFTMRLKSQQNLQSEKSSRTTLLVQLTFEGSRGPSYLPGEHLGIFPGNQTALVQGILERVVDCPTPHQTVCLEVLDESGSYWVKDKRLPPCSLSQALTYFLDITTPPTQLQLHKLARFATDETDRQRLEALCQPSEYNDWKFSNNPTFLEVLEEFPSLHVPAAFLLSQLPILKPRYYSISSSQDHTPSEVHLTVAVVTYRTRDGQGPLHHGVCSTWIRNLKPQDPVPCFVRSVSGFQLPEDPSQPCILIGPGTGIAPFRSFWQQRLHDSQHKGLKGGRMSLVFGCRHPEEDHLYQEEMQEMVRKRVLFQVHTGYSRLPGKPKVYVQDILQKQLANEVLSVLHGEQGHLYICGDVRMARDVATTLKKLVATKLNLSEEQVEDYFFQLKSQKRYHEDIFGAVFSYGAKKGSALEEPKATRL
In short: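 RAW 264.7 cells plated at 2×10^5/well and induced 17 h with 10 μg/mL LPS (E. coli O111:B4). Washed, preincubated 1 h on ice in Krebs Ringer/HEPES pH 7.5 with glucose, 30 μM L-arginine and five inhibitor concentrations, then 2 h at 37 °C. Nitrite measured fluorometrically.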

[3] = molecular target: Nitric oxide synthase, inducible (Homo sapiens, UniProt P35228); test: Inhibitory activity evaluated for soluble cell extract of human Inducible nitric oxide synthase and partially purified by DEAE-sepharose chromatography; in short: as §1
Nitric oxide synthase 1 [4] = molecular target: T3, Nitric oxide synthase 1 (Homo sapiens, UniProt P29475); test: Inhibitory activity evaluated from soluble cell extract of human nNeuronal nitric oxide synthase and partially purified by DEAE-sepharose chromatography; in short: as §1
Nitric oxide synthase 1 [5] = molecular target: T3, Nitric oxide synthase 1; test: Inhibitory activity evaluated from soluble cell extract of human Neuronal nitric oxide synthase and partially purified by DEAE-sepharose chromatography; in short: as §1
Nitric oxide synthase 1 [6] = molecular target: T3, Nitric oxide synthase 1; test: Inhibitory activity evaluated from soluble cell extract of Neuronal nitric oxide synthase and partially purified by DEAE-sepharose chromatography

Sequence of Nitric oxide synthase, inducible (Rattus norvegicus) (Q06518 whole entry): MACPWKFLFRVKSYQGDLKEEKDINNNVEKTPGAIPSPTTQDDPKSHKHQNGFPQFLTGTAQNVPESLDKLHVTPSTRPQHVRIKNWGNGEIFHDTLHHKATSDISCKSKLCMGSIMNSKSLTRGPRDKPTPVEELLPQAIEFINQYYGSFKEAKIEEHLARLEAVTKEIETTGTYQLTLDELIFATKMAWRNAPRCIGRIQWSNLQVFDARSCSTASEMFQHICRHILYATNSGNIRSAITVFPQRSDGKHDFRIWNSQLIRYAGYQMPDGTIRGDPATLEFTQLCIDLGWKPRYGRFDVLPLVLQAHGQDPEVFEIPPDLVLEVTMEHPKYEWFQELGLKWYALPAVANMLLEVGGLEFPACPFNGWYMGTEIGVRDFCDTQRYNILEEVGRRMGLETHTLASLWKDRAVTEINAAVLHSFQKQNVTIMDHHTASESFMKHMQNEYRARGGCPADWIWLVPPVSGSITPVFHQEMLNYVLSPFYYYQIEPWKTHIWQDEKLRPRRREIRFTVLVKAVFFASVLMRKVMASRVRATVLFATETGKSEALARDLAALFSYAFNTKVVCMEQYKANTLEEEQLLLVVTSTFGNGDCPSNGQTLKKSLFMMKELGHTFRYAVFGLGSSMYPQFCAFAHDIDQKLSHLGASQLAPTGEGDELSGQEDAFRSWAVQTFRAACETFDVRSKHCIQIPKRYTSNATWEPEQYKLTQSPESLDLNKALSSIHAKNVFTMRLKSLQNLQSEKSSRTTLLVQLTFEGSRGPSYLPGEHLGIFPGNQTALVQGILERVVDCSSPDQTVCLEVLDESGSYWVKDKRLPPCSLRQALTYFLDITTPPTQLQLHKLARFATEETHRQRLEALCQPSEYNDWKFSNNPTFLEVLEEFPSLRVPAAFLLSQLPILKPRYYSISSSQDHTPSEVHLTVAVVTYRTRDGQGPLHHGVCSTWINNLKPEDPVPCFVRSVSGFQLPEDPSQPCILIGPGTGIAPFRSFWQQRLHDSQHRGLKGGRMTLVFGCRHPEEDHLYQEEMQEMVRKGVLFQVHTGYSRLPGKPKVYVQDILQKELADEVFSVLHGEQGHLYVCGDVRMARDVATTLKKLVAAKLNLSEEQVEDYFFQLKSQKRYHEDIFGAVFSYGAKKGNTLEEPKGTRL
Sequence of Nitric oxide synthase, inducible (Homo sapiens, UniProt P35228) (P35228 whole entry): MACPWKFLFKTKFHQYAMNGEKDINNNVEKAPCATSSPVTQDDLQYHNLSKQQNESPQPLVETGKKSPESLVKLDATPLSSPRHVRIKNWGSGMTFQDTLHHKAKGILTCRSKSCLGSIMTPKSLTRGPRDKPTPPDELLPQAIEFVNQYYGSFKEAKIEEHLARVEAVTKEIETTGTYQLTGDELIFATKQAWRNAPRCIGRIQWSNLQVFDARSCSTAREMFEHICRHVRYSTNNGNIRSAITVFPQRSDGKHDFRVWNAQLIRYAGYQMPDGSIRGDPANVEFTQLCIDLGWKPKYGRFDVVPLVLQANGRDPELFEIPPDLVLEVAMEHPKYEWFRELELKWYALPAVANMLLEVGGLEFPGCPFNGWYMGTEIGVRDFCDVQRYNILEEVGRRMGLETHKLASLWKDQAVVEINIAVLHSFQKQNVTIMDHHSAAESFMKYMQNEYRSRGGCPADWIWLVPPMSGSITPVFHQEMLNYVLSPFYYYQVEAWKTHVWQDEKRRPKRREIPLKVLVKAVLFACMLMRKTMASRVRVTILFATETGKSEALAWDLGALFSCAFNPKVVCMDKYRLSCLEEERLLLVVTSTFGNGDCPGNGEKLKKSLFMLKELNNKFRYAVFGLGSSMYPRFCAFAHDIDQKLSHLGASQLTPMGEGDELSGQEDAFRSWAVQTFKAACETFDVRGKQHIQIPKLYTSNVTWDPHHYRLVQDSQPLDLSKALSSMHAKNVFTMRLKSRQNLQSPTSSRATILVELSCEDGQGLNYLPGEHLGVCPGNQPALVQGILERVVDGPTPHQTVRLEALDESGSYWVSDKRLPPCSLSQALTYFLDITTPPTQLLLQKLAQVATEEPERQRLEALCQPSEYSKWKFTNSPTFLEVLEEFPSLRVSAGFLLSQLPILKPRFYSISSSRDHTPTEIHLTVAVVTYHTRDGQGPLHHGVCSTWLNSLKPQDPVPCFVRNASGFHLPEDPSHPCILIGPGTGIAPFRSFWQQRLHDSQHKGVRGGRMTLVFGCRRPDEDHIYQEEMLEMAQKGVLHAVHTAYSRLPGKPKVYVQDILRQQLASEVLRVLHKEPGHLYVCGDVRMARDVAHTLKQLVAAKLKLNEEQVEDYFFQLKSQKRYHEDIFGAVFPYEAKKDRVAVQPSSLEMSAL
T3 sequence (P29475 whole entry): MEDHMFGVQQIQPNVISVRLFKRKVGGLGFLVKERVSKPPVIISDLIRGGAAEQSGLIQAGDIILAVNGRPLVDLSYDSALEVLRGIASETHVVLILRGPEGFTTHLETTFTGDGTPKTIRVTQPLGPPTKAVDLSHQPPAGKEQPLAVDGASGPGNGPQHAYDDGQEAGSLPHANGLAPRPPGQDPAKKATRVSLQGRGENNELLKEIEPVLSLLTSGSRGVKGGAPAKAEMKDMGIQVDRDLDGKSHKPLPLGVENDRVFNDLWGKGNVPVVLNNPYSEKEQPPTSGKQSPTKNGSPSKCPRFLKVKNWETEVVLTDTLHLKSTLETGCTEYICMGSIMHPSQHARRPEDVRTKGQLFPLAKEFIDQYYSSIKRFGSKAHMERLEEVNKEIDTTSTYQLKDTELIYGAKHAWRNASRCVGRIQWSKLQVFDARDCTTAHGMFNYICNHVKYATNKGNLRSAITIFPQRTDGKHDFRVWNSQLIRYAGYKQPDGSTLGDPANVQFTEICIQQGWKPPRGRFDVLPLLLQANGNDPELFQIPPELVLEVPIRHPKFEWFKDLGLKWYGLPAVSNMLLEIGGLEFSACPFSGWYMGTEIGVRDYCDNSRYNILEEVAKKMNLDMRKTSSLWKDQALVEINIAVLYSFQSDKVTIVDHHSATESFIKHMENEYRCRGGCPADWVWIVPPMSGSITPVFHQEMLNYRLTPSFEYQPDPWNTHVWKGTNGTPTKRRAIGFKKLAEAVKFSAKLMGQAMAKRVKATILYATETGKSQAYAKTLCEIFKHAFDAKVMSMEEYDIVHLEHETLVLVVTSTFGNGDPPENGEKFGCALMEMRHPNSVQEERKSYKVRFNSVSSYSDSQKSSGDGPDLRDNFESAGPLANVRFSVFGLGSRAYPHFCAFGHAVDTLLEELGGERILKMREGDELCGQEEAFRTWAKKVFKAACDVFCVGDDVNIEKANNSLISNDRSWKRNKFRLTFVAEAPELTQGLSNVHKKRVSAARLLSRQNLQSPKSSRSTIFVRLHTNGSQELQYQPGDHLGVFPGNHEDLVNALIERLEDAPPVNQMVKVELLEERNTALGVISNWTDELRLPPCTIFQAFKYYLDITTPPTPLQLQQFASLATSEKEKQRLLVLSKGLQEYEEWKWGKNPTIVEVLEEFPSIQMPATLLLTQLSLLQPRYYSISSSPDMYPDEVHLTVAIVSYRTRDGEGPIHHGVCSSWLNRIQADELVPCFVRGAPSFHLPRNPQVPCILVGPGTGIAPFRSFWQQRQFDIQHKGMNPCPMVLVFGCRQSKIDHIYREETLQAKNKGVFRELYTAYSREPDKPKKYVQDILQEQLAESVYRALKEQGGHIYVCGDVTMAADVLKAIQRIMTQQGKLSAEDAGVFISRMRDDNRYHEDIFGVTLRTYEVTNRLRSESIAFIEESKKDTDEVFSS

| IC50 (Nitric oxide synthase 3) [µM] | inhibition [1] [%] | IC50 [2] [µM] | IC50 [3] [µM] | IC50 (Nitric oxide synthase 1 [4]) [µM] | IC50 (Nitric oxide synthase 1 [5]) [µM] | IC50 (Nitric oxide synthase 1 [6]) [µM] | Compound |
| --- | --- | --- | --- | --- | --- | --- | --- |
| 9.5 | 85 | – | – | – | – | – | CCCC1CCCCC(N)=N1 (configuration not stated) |
| 103 | 60 | 1.6 | 0.5 | 0.85 | – | – | CCCCC1CCCCC(N)=N1 (configuration not stated) |
| 15 | – | 54 | 2.1 | – | – | – | NC1=NCCCCC1 |
| 39 | – | – | – | 3.8 | – | – | C[C@@H]1CCCC(N)=NC1 |
| 215 | – | 31 | 14 | – | 6.6 | – | NC1=NC(c2ccccc2)CCCC1 (configuration not stated) |
| 39 | – | 24 | 5.8 | – | – | 11 | CC1CCN=C(N)CC1 (configuration not stated) |
| 660 | – | 3.3 | 2.1 | – | 5.4 | – | CCC(CC)CC1CCCCC(N)=N1 (configuration not stated) |
| 380 | – | 19 | 5.8 | – | – | 16 | C=CCC1CCCCN=C1N (configuration not stated) |
| 38 | – | – | – | – | – | 2.4 | CCC1CCCCN=C1N (configuration not stated) |
| 21 | 80 | – | – | – | – | – | C=CCC1CCCCC(N)=N1 (configuration not stated) |
